Reference: ChEMBL document CHEMBL1131244, “New alkenyldiarylmethanes with enhanced potencies as anti-HIV agents which act as non-nucleoside reverse transcriptase inhibitors” (J Med Chem, 1998)

Assays:
CCRF-CEM [1] = test: The compound is evaluated for the activity against OC (Oxathiin carboxanilide resistant), L100I mutation in reverse transcriptase in CEM-CC cells.; assay type: functional, cell-based; details: Homo sapiens
Method in brief: (§1)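 Cytoprotection assay in CEM-CC cells against NNRTI-resistant HIV-1 isolates obtained by in vitro selection or site-directed mutagenesis, using a higher MOI than the original screening assays. EC50 determined; fold resistance relative to wild-type HIV-1 IIIB.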

CEM-SS [2] = test: The compound is evaluated for the activity against HIV-1 NL4-3, Y181C mutation in reverse transcriptase in CEM-SS cells.
[3] = biological target: T1, Human immunodeficiency virus type 1 protease (Human immunodeficiency virus 1, UniProt Q72874); test: The compound is evaluated for the inhibitory against HIV -1 protease, a 17% inhibition of HIV-1 protease was observed at a concentration of 100 uM
[4] = The compound is evaluated for the inhibitory activity against HIV-1, clade C in PBMC cells.; assay type: functional, cell-based, Homo sapiens
CEM-SS [5] = test: The compound is evaluated for the activity against HIV-1 NL4-3, L100I mutation in reverse transcriptase in CEM-SS cells.
[6] = The compound is evaluated for the inhibitory activity against HIV-1 TEKI, wild-type clinical isolate in PBMC cells.; assay type: functional, cell-based, Homo sapiens
[7] = biological target: T2, Human immunodeficiency virus type 1 integrase (Human immunodeficiency virus 1, UniProt Q7ZJM1); test: The compound is evaluated for the inhibitory against HIV -1 integrase. NI indicates no inhibition at 100 uM conc.
CCRF-CEM [8] = test: The compound is evaluated for the cytotoxic concentration for the mock-infected CEM cells; assay type: functional; details: Homo sapiens
Method in brief: (§2)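 XTT cytoprotection assay in CEM-SS cells infected with HIV-1 RF, with uninfected cultures for cytotoxicity, in presence of fetal calf serum. Data as percent of uninfected drug-free control. EC50 is 50% protection from cytopathicity; CC50 is 50% cell death in uninfected cells; TI = CC50/EC50. Triplicates on each of two sister plates, plate EC50s averaged. Confirmed by supernatant RT and p24.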

[9] = The compound is evaluated for the inhibitory activity against HIV-1 ROJO, wild-type clinical isolate in PBMC cells.; assay type: functional, cell-based, Homo sapiens
CEM-SS [10] = test: The compound is evaluated for the activity against HIV-1 NL4-3, Y188C mutation in reverse transcriptase in CEM-SS cells.
[11] = The compound is evaluated for the inhibitory activity against HIV-1, clade D in PBMC cells.; assay type: functional, cell-based, Homo sapiens
CEM-SS [12] = test: The compound is evaluated for the activity against HIV-1 NL4-3, A98G mutation in reverse transcriptase in CEM-SS cells.
CCRF-CEM [13] = test: The compound is evaluated for the activity against cost, Y188H mutation in reverse transcriptase in CEM-CC cells.; assay type: functional, cell-based; details: Homo sapiens; method in brief: as §1
CEM-SS [14] = test: The compound is evaluated for the activity against HIV-1 NL4-3, K101E mutation in reverse transcriptase in CEM-SS cells.
CCRF-CEM [15] = test: The compound is evaluated for the activity against 3TC, M184I mutation in reverse transcriptase in CEM-CC cells.; assay type: functional, cell-based; details: Homo sapiens
CEM-SS [16] = test: The compound is evaluated for the activity against HIV-1 NL4-3, 4XAZT (AZT resistant) mutation in reverse transcriptase in CEM-SS cells.; assay type: functional, cell-based; details: Homo sapiens
Method in brief: (§3)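 NL4-3-background virus carrying RT mutations, from site-directed mutagenesis or in vitro NNRTI selection, tested in CEM-SS cells. A higher MOI was used than in the primary screening assays. The result is given as EC50 against each mutant or wild-type virus.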

[17] = The compound is evaluated for the inhibitory activity against HIV-1, clade E in PBMC cells.; assay type: functional, cell-based, Homo sapiens
Homo sapiens = species: Homo sapiens; test: The compound is evaluated for the inhibitory activity against HIV-1 Ba-L, monocyte-tropic in Mono/Mac cells.; assay type: functional, cell-based
CEM-SS [18] = test: The compound is evaluated for the activity against HIV-1 NL4-3, wild - type mutation in reverse transcriptase in CEM-SS cells.; assay type: functional, cell-based; details: Homo sapiens; method in brief: as §3
CEM-SS [19] = test: The compound is evaluated for the activity against HIV-1 NL4-3, V106A mutation in reverse transcriptase in CEM-SS cells.
CEM-SS [20] = test: The compound is evaluated for the activity against HIV-1 NL4-3, K103N mutation in reverse transcriptase in CEM-SS cells.
CCRF-CEM [21] = test: The compound is evaluated for the activity against HEPT ((Hydroxyethoxy) methyl (phenylthio)thymine resistant), P236L mutation in reverse transcriptase in CEM-CC cells.; assay type: functional, cell-based; details: Homo sapiens; method in brief: as §1
CEM-SS [22] = test: The compound is evaluated for the activity against HIV-1 NL4-3, V108I mutation in reverse transcriptase in CEM-SS cells.
CCRF-CEM [23] = test: The compound is evaluated for the activity against TSAO/cost (costatolide resistant), K101E mutation in reverse transcriptase in CEM-CC cells.; assay type: functional, cell-based; details: Homo sapiens; method in brief: as §1
CCRF-CEM [24] = test: The compound is evaluated for the activity against calo ( calanolide resistant), T139I mutation in reverse transcriptase in CEM-CC cells.; assay type: functional, cell-based; details: Homo sapiens; method in brief: as §1
CCRF-CEM [25] = test: The compound is evaluated for the activity against DPS ( Diphenyl sulfone resistant), Y181C mutation in reverse transcriptase in CEM-CC cells.; assay type: functional, cell-based; details: Homo sapiens; method in brief: as §1
[26] = biological target: T3, Human immunodeficiency virus 1 nucleocapsid (Human immunodeficiency virus 1, UniProt Q76059); test: Inhibition of HIV-1 Nucleocapsid protein p7 (no inhibition at 25 uM)
[27] = The compound is evaluated for the inhibitory activity against HIV-1, clade F in PBMC cells.; assay type: functional, cell-based, Homo sapiens
CCRF-CEM [28] = test: The compound is evaluated for the activity against thiazol (thiazolobenzimidazole resistant), T139I mutation in reverse transcriptase in CEM-CC cells.; assay type: functional, cell-based; details: Homo sapiens, in the assay text read “V108I” for “T139I”; method in brief: as §1
CEM-SS [29] = test: The compound is evaluated for the activity against HIV-1 NL4-3, V179D mutation in reverse transcriptase in CEM-SS cells.
[30] = The compound is evaluated for the inhibitory activity against HIV-1, clade A in PBMC cells.; assay type: functional, cell-based, Homo sapiens
CEM-SS [31] = test: The compound is evaluated for the inhibitory activity against HIV-1 IIIB, wild-type laboratory adapted strain in CEM-SS.; assay type: functional, cell-based; details: Homo sapiens
Method in brief: (§4)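 XTT cytoprotection assay in CEM-SS cells infected with HIV-1. EC50 is the concentration giving 50% protection from viral cytopathicity, relative to the uninfected drug-free control. Triplicates were averaged on each of two sister plates, and the two plate EC50s were averaged. Results were confirmed by supernatant RT and p24 levels.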

CEM-SS [32] = test: The compound is evaluated for the inhibitory activity against HIV-1 RF, wild-type laboratory adapted strain in CEM-SS.; assay type: functional, cell-based; details: Homo sapiens; method in brief: as §4
CEM-SS [33] = test: The compound is evaluated for the activity against HIV-1 NL4-3, 4XAZT/L100I (AZT resistant) mutation in reverse transcriptase in CEM-SS cells.
CCRF-CEM [34] = test: The compound is evaluated for the activity against 129/cost (costatolide resistant), V108I mutation in reverse transcriptase in CEM-CC cells.; assay type: functional, cell-based; details: Homo sapiens, in the assay text read “K103N” for “V108I”; method in brief: as §1
CEM-SS [35] = test: The compound is evaluated for the activity against HIV-1 NL4-3, L74V mutation in reverse transcriptase in CEM-SS cells.
CEM-SS [36] = test: The compound is evaluated for the activity against HIV-1 NL4-3, 4XAZT/Y181C (AZT resistant) mutation in reverse transcriptase in CEM-SS cells.
[37] = The compound is evaluated for the inhibitory activity against HIV-1, clade B in PBMC cells.; assay type: functional, cell-based, Homo sapiens
CCRF-CEM [38] = test: The compound is evaluated for the activity against HIV-1 IIIB, wild - type mutation in reverse transcriptase in CEM-CC cells.; assay type: functional, cell-based; details: Homo sapiens
Method in brief: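 Resistant-virus panel in CEM-CC cells. Mutant isolates came from in vitro selection under various NNRTIs. More virus (higher MOI) was used than in the primary screening assays. The result is given as EC50 against each RT-mutant or wild-type isolate.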

[39] = biological target: T3, Human immunodeficiency virus 1 nucleocapsid; test: Inhibition of HIV-1 Nucleocapsid protein p7 (no inhibition)
[40] = The compound is evaluated for the therapeutic index, which is the CC50 divided by the EC50; assay type: functional; method in brief: as §2
CEM-SS [41] = test: Inhibitory concentration for cytopathicity of HIV-1 in CEM-SS cells; assay type: functional, cell-based; details: Homo sapiens; method in brief: as §2
[42] = biological target: T2, Human immunodeficiency virus type 1 integrase; test: The compound is evaluated for the inhibitory against HIV -1 integrase. NI refers to no inhibition.
[43] = biological target: T4, Human immunodeficiency virus type 1 reverse transcriptase (Human immunodeficiency virus 1, UniProt Q72547); test: The compound is evaluated for the inhibitory against HIV -1 reverse transcriptase with rAdT as the template primer.
Method in brief: (§5)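 Reactions stopped with ice-cold 10% trichloroacetate, filtered through GF/C membrane, washed with ethanol, radiolabel counted by Cerenkov counting. AZTTP and nevirapine as positive controls; IC50 reported.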

[44] = biological target: T4, Human immunodeficiency virus type 1 reverse transcriptase; test: Inhibitory activity against human immunodeficiency virus (HIV) - 1 reverse transcriptase with rCdG as the template primer; method in brief: as §5
[45] = biological target: T1, Human immunodeficiency virus type 1 protease; test: The compound is evaluated for the inhibitory against HIV -1 protease, a 30% inhibition of HIV-1 protease was observed at a concentration of 100 uM

## COC(=O)CCCC=C(c1cc(Cl)c(OC)c(C(=O)OC)c1)c1cc(Cl)c(OC)c(C(=O)OC)c1
CCRF-CEM [1]
  EC50: 940 nM
CEM-SS [2]
  EC50: > 50000 nM
[3]
  IC50: > 100000 nM
[4]
  EC50: 1040 nM
CEM-SS [5]
  EC50: < 160 nM
[6]
  EC50: 2200 nM
[7]
  IC50: No inhibition
CCRF-CEM [8]
  CC50: 31600 nM
[9]
  EC50: 2280 nM
CEM-SS [10]
  EC50: 10800 nM
[11]
  EC50: 1020 nM
CEM-SS [12]
  EC50: 840 nM
CCRF-CEM [13]
  EC50: > 50000 nM
CEM-SS [14]
  EC50: 3050 nM
CCRF-CEM [15]
  EC50: 1080 nM
CEM-SS [16]
  EC50: 900 nM
[17]
  EC50: 400 nM
Homo sapiens
  EC50: 360 nM
CEM-SS [18]
  EC50: 1780 nM
CEM-SS [19]
  EC50: 12700 nM
CEM-SS [20]
  EC50: > 50000 nM
CCRF-CEM [21]
  EC50: 8080 nM
CEM-SS [22]
  EC50: 12000 nM
CCRF-CEM [23]
  EC50: 11900 nM
CCRF-CEM [24]
  EC50: 15000 nM
CCRF-CEM [25]
  EC50: > 50000 nM
[26]
  IC50: No inhibition
[27]
  EC50: 1700 nM
CCRF-CEM [28]
  EC50: > 50000 nM
CEM-SS [29]
  EC50: 50000 nM
[30]
  EC50: 1090 nM
CEM-SS [31]
  EC50: 160 nM
CEM-SS [32]
  EC50: 910 nM
CEM-SS [33]
  EC50: 270 nM
CCRF-CEM [34]
  EC50: 10800 nM
CEM-SS [35]
  EC50: 2230 nM
CEM-SS [36]
  EC50: > 50000 nM
[37]
  EC50: 430 nM
CCRF-CEM [38]
  EC50: 390 nM

## COC(=O)c1cc(C(=CCCN=[N+]=[N-])c2cc(Cl)c(OC)c(C(=O)OC)c2)cc(Cl)c1OC
CCRF-CEM [8]
  CC50: 41800 nM
[39]
  IC50: Not Active
[40]
  TI: 155
CEM-SS [41]
  EC50: 270 nM
[42]
  IC50: No inhibition
[43]
  IC50: 9900 nM
[44]
  IC50: 2000 nM
[45]
  IC50: > 100000 nM
